Active and inactive are the calls of the source. The calls are words filed in the database; no cut-off is given here. Bounds are passed on as bounds.

A short description of data set [1]: Cytotoxicity against human Lunet cells expressing ET subgenomic replicon after 4 days by Celltitre-Glo assay. The class given is cell-based. An outline of the steps: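 ET-Lunet replicon cells, 3000 cells/well, incubated 4 days with serially diluted compound; proliferation/viability by CellTiter-Glo luminescence; CC50 = concentration giving 50% inhibition, curve-fitted.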
A general note: A replicon is a self-replicating genome or part of one, used to study replication in cells.

For data set [2], the system named is Hepatitis C virus. Briefly: Antiviral activity against HCV genotype 1b infected in human ET-Lunet cells assessed as inhibition of HCV RNA replication after 4 days by firefly luciferase reporter gene assay. The class given is functional, organism-based, Hepacivirus hominis. The note with it: 96 h. The gist of the method:
(§1)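 ET-Lunet cells carrying genotype 1b replicon seeded at 3000 cells/well, exposed 4 days to serially diluted compound; HCV RNA replication read as firefly luciferase luminescence (Bright-Glo). EC50 taken as concentration giving 50% inhibition, from curve fitting.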
A general note: A reporter such as luciferase makes a cellular process visible.

Data set [3] in a line: Inhibition of HCV genotype 1b wild type recombinant NS5B RNA dependent RNA polymerase using IRES RNA as substrate after 30 mins by radioactive assay in presence of [alpha32p]UTP. On the set-up: species or system Hepatitis C virus subtype 1b. An outline of the steps: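 Recombinant genotype 1b NS5B (wild-type or S282T), 40 ng/μL, with 20 ng/μL genotype 1b (−) IRES RNA template. Mix holds 5 μM each of the four natural ribonucleotides plus [α-³²P]UTP, RNase inhibitor 1 unit/μL, 5 mM MgCl₂ and 2 mM DTT in 50 mM Hepes pH 7.5. Incubated at 27 °C for 30 min, then stopped with EDTA/NaCl/citrate. Radioactive RNA product quantified and IC50 fitted.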

For data set [4], the target named is RNA-directed RNA polymerase (Hepacivirus hominis, UniProt O39930, S282T). As to the kind of experiment: Inhibition of HCV genotype 1b recombinant NS5B RNA dependent RNA polymerase S282T mutant using IRES RNA as substrate after 30 mins by radioactive assay in presence of [alpha32p]UTP. Also on record: species or system Hepatitis C virus subtype 1b.
Sequence of RNA-directed RNA polymerase (O39930 entry or part of it S282T): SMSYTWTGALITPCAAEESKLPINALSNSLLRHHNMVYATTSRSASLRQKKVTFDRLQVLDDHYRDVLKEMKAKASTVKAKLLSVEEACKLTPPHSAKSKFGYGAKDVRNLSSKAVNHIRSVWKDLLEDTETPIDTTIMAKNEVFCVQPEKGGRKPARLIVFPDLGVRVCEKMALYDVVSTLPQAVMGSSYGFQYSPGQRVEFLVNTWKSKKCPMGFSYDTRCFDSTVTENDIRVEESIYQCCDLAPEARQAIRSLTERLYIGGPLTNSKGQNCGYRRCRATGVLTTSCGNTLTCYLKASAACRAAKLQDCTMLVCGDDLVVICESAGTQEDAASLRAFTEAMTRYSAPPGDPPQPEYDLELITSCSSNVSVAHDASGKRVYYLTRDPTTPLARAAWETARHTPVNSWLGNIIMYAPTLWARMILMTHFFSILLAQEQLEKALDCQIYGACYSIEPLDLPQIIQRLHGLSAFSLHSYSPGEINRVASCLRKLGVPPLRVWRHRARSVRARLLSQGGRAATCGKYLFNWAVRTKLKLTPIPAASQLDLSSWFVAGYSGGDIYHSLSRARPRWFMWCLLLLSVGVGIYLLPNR
Data set [5] concerns Hepatitis C virus. Briefly: Antiviral activity against HCV genotype 1b infected in human ET-Lunet cells assessed as inhibition of HCV RNA replication up to 100 uM after 4 days by firefly luciferase reporter gene assay. The class given is functional, organism-based. Particulars: Hepacivirus hominis. An outline of the steps: as §1

In data set [1], `O=c1ccn([C@@H]2O[C@H](CO)[C@@H](O)[C@@]23CCO3)c(=O)[nH]1` came in with a CC50 at 96 h above 100 µM. In the data set on Hepatitis C virus [2], the EC50 is above 100 µM. On to `COc1nc(N)nc2c1ncn2[C@@H]1O[C@H](CO[P@@](=O)(N[C@@H](C)C(=O)OC2CCCC2)Oc2ccccc2)[C@@H](O)[C@]12CCO2`, for which the CC50 at 96 h in data set [1] is above 20 µM. The half-maximal effective concentration (EC50) with Hepatitis C virus [2] worked out at 0.45 µM. Take `COc1nc(N)nc2c1ncn2[C@@H]1O[C@H](COP(=O)(N[C@@H](C)C(=O)OCC(C)(C)C)Oc2cccc3ccccc23)[C@@H](O)[C@]12CCO2` (mixture of isomers): the CC50 at 96 h in data set [1] is above 20 µM. Besides, the concentration giving a half-maximal response (EC50) in the data set on Hepatitis C virus [2] is 0.31 µM.

Molecule `COc1nc(N)nc2c1ncn2[C@@H]1O[C@H](CO[P@](=O)(N[C@@H](C)C(=O)OC2CCCC2)Oc2ccccc2)[C@@H](O)[C@]12CCO2` came in with a CC50 at 96 h in data set [1] above 20 µM. In addition, the EC50 in the data set on Hepatitis C virus [2] was 0.67 µM. On to `Nc1ccn([C@@H]2O[C@H](COP(=O)(O)OP(=O)(O)OP(=O)(O)O)[C@@H](O)[C@@]23CCO3)c(=O)n1`, for which the IC50 in data set [3] is above 100 µM. For the molecule `CCOC(=O)[C@H](C)N[P@](=O)(OC[C@H]1O[C@@H](n2cnc3c(OC)nc(N)nc32)[C@@]2(CCO2)[C@@H]1O)Oc1ccccc1`, the CC50 at 96 h in data set [1] is above 20 µM. Moreover, in the data set with Hepatitis C virus [2], the EC50 came to 0.86 µM. The corresponding values for `CCCCOC(=O)[C@H](C)N[P@@](=O)(OC[C@H]1O[C@@H](n2cnc3c(OC)nc(N)nc32)[C@@]2(CCO2)[C@@H]1O)Oc1ccccc1` are above 20 µM and 3.1 µM. For `CC(C)OC(=O)[C@H](C)NP(=O)(OC[C@H]1O[C@@H](n2ccc(N)nc2=O)[C@@]2(CCO2)[C@@H]1O)Oc1ccccc1` (stereo partly drawn) the same measures were above 100 µM and 16.7 µM.

Regarding `O=c1ccn([C@@H]2O[C@H](CO)[C@@H](O)[C@]23CCO3)c(=O)[nH]1`, the cytotoxic concentration (CC50) at 96 h in data set [1] was above 100 µM. In the data set on Hepatitis C virus [2], the EC50 is above 100 µM. Turning to `O=c1ccn([C@@H]2O[C@H](COP(=O)(O)OP(=O)(O)OP(=O)(O)O)[C@@H](O)[C@]23CCO3)c(=O)[nH]1`, the IC50 in data set [4] was above 100 µM; in data set [3], 39.4 µM. Regarding `COc1nc(N)nc2c1ncn2[C@@H]1O[C@H](CO[P@](=O)(N[C@@H](C)C(=O)OC(C)C)Oc2ccccc2)[C@@H](O)[C@]12CCO2`, the CC50 at 96 h in data set [1] was above 20 µM. Moreover, the 50% effective concentration (EC50) in the data set on Hepatitis C virus [2] came to 4.52 µM. For the molecule `Nc1nc2c(ncn2[C@@H]2O[C@H](COP(=O)(O)OP(=O)(O)OP(=O)(O)O)[C@@H](O)[C@]23CCO3)c(=O)[nH]1`, the IC50 in data set [4] turned out to be 10.4 µM; in data set [3] it was 9.5 µM. For the molecule `Nc1ccn([C@@H]2O[C@H](COP(=O)(O)OP(=O)(O)OP(=O)(O)O)[C@@H](O)[C@]23CCO3)c(=O)n1`, the half-inhibitory concentration (IC50) is above 100 µM in data set [4] and 8.48 µM in data set [3]. On to `COC(=O)[C@H](C)NP(=O)(OC[C@H]1O[C@@H](n2ccc(=O)[nH]c2=O)[C@@]2(CCCO2)[C@@H]1O)Oc1ccccc1` (mixture of isomers), for which the CC50 at 96 h in data set [1] was above 100 µM. Besides, the concentration giving a half-maximal response (EC50) with Hepatitis C virus [2] is 28.3 µM. `C[C@@]1(F)[C@H](O)[C@@H](CO)O[C@H]1n1ccc(N)nc1=O`: the IC50 worked out at 56.7 µM in data set [4] and 8.41 µM in data set [3]. Turning to `COc1nc(N)nc2c1ncn2[C@@H]1O[C@H](CO[P@@](=O)(N[C@@H](C)C(=O)OCC(C)C)Oc2ccccc2)[C@@H](O)[C@]12CCO2`, the CC50 at 96 h in data set [1] is above 20 µM. Besides, the EC50 in the data set on Hepatitis C virus [2] is 0.57 µM. The molecule `COc1nc(N)nc2c1ncn2[C@@H]1O[C@H](CO[P@](=O)(N[C@@H](C)C(=O)OCc2ccccc2)Oc2ccccc2)[C@@H](O)[C@]12CCO2` gave a half-maximal cytotoxic concentration (CC50) at 96 h in data set [1] above 20 µM. In addition, the EC50 in the data set with Hepatitis C virus [2] came out at 11.7 µM. For `COc1nc(N)nc2c1ncn2[C@@H]1O[C@H](CO[P@](=O)(N[C@@H](C)C(=O)OCC(C)C)Oc2ccccc2)[C@@H](O)[C@]12CCO2` the same measures were above 20 µM and 4.42 µM. In data set [1], `Nc1ccn([C@@H]2O[C@H](CO)[C@@H](O)[C@@]23CCO3)c(=O)n1` displayed a CC50 at 96 h above 100 µM. In addition, the concentration giving a half-maximal response (EC50) in the data set on Hepatitis C virus [2] is above 100 µM.

On to `Nc1ccn([C@@H]2O[C@H](COP(=O)(O)OP(=O)(O)OP(=O)(O)O)[C@@H](O)[C@]23CCCO3)c(=O)n1`, for which the figures for the IC50 in data set [4] and in data set [3] were above 100 µM and 45.3 µM, respectively. In the case of `COc1nc(N)nc2c1ncn2[C@@H]1O[C@H](CO[P@@](=O)(N[C@@H](C)C(=O)OCC(C)(C)C)Oc2ccccc2)[C@@H](O)[C@]12CCO2`, the CC50 at 96 h in data set [1] was above 20 µM. In addition, the 50% effective concentration (EC50) in the data set on Hepatitis C virus [2] came to 1.02 µM. For `CCCCOC(=O)[C@H](C)N[P@](=O)(OC[C@H]1O[C@@H](n2cnc3c(OC)nc(N)nc32)[C@@]2(CCO2)[C@@H]1O)Oc1ccccc1` the same measures were above 20 µM and 0.27 µM.

Take `COC(=O)[C@H](C)NP(=O)(OC[C@H]1O[C@@H](n2ccc(=O)[nH]c2=O)[C@]2(CCO2)[C@@H]1O)Oc1ccccc1` (mixture of isomers): the CC50 at 96 h in data set [1] is above 100 µM. The EC50 with Hepatitis C virus [2] is 28.5 µM. Turning to `Nc1nc2c(ncn2[C@@H]2O[C@H](CO)[C@@H](O)[C@]23CCO3)c(=O)[nH]1`, the inhibition result in the data set on Hepatitis C virus [5] was “inactive”. Turning to `Nc1ccn([C@@H]2O[C@H](COP(=O)(O)OP(=O)(O)OP(=O)(O)O)[C@@H](O)[C@@]23CCCO3)c(=O)n1`, the IC50 in data set [3] was above 100 µM.

In data set [1], `COc1nc(N)nc2c1ncn2[C@@H]1O[C@H](CO[P@@](=O)(N[C@@H](C)C(=O)OCc2ccccc2)Oc2ccccc2)[C@@H](O)[C@]12CCO2` registered a CC50 at 96 h above 20 µM. Further, the EC50 in the data set on Hepatitis C virus [2] is 8.65 µM.

Take `COc1nc(N)nc2c1ncn2[C@@H]1O[C@H](CO[P@](=O)(N[C@@H](C)C(=O)OCC(C)(C)C)Oc2ccccc2)[C@@H](O)[C@]12CCO2`: the half-maximal cytotoxic concentration (CC50) at 96 h in data set [1] was above 20 µM. Moreover, the 50% effective concentration (EC50) in the data set with Hepatitis C virus [2] stood at 9.31 µM.

For `Nc1ccn([C@@H]2O[C@H](CO)[C@@H](O)[C@]23CCCO3)c(=O)n1`, in data set [1], the CC50 at 96 h is above 100 µM. For the same molecule, in the data set on Hepatitis C virus [2], the concentration giving a half-maximal response (EC50) was above 100 µM.

In data set [1], `COC(=O)[C@H](C)NP(=O)(OC[C@H]1O[C@@H](n2cnc3c(OC)nc(N)nc32)[C@@]2(CCO2)[C@@H]1O)Oc1ccccc1` (mixture of isomers) yielded a cytotoxic concentration (CC50) at 96 h above 20 µM. Besides, the 50% effective concentration (EC50) with Hepatitis C virus [2] amounted to 7.16 µM. For `COC(=O)[C@H](C)NP(=O)(OC[C@H]1O[C@@H](n2ccc(=O)[nH]c2=O)[C@@]2(CCO2)[C@@H]1O)Oc1ccccc1` (mixture of isomers) the same measures were above 100 µM and 16.7 µM.

As for `Nc1ccn([C@@H]2O[C@H](CO)[C@@H](O)[C@]23CCO3)c(=O)n1`, in data set [1], the CC50 at 96 h is above 100 µM. In addition, in the data set with Hepatitis C virus [2], the EC50 came out at 56.6 µM.

In the case of `COc1nc(N)nc2c1ncn2[C@@H]1O[C@H](CO[P@@](=O)(N[C@@H](C)C(=O)OC(C)C)Oc2ccccc2)[C@@H](O)[C@]12CCO2`, the 50% cytotoxic concentration (CC50) at 96 h in data set [1] was above 20 µM. In the data set on Hepatitis C virus [2], the EC50 came out at 0.0045 µM. For `O=c1ccn([C@@H]2O[C@H](CO)[C@@H](O)[C@@]23CCCO3)c(=O)[nH]1` the same measures were above 100 µM and 14.9 µM. For `O=c1ccn([C@@H]2O[C@H](CO)[C@@H](O)[C@]23CCCO3)c(=O)[nH]1` the same measures were above 100 µM and above 100 µM. The corresponding values for `COC(=O)[C@H](C)NP(=O)(OC[C@H]1O[C@@H](n2ccc(=O)[nH]c2=O)[C@]2(CCCO2)[C@@H]1O)Oc1ccccc1` (mixture of isomers) are above 100 µM and 20.6 µM.

For the molecule `COc1nc(N)nc2c1ncn2[C@@H]1O[C@H](CO)[C@@H](O)[C@]12CCO2`, the inhibition result in the data set on Hepatitis C virus [5] is “inactive”. Take `O=c1ccn([C@@H]2O[C@H](COP(=O)(O)OP(=O)(O)OP(=O)(O)O)[C@@H](O)[C@@]23CCCO3)c(=O)[nH]1`: the half-maximal inhibitory concentration (IC50) in data set [3] is above 100 µM. `Nc1ccn([C@@H]2O[C@H](CO)[C@@H](O)[C@@]23CCCO3)c(=O)n1` yielded a 50% cytotoxic concentration (CC50) at 96 h in data set [1] above 100 µM. The EC50 in the data set with Hepatitis C virus [2] was above 100 µM.

With `COc1nc(N)nc2c1ncn2[C@@H]1O[C@H](COP(=O)(O)OP(=O)(O)OP(=O)(O)O)[C@@H](O)[C@@]1(C)F`, the figures for the IC50 in data set [4] and in data set [3] were 5.31 µM and 4.2 µM, respectively.

Usually CC50 stands for the concentration at which the toxic effect on the cells reaches its halfway point. A higher CC50 goes with better tolerance by the cells. The EC50 is the midpoint of the concentration-response curve. In general, IC50 refers to the point on the concentration scale where inhibition reaches its midpoint.

(Values after ChEMBL document CHEMBL3120143, “Use of 2'-spirocyclic ethers in HCV nucleoside design” (J Med Chem, 2014).)
